# MT stabilizer: microtubule stabilization, imaging screen; HeLa tubulin immunostaining HCS, 24 h; share of cells brighter than vehicle mean+2SD; % tubulin-high responders, % at 10 µM; hit rate 0.83% among 200,000; AID 2205;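 active means plate Z-score above 3 for both tubulin-high and condensed-nucleus cell shares, with cell loss under 80%, at 10 µM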;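 further: anti alpha tubulin signal scored within the nucleus-defined area of each cell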
# EP2 mod: modulators of human EP2 prostaglandin E2 receptor | AID 940 | EP2-expressing cells, cAMP HTRF FRET, PGE2 co-stimulation | hit rate 0.83% among 260,000 | P43116 | induction, % at 25 µM;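 active means compounds whose cAMP rise, as percent of the full-agonist control response, exceeds 60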;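 further: rat C6 glioma line stably carrying human EP2 under a CMV promoter; the protocol text gives 20 µM as final concentration; 100% = response of wells given 1 µM PGE2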
# Target sequence (P43116 whole entry, looked up): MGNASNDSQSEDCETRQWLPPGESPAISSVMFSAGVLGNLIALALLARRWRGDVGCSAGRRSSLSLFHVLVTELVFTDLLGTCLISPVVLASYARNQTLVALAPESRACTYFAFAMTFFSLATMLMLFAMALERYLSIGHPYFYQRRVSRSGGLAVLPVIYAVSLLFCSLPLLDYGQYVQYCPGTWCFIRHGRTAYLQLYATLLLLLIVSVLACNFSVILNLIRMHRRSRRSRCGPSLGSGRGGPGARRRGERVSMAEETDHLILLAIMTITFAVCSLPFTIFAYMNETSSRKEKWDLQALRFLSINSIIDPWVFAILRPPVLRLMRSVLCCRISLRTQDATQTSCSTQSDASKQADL
# HMGR II inh: blocks class II HMG-CoA reductase of Enterococcus faecalis; AID 1066; inhibition, % at 10 µM; purified E. faecalis HMGR, NADPH absorbance 340 nm kinetic; hit rate 0.41% among 190,000;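 active means inhibition above a set limit, the median over all tested compounds plus 3 SD, cut at about 9.5% in these data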;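 further: enzyme runs in reverse so mevalonate oxidation gives rising NADPH absorbance; 0% = complete reaction with DMSO and 100% = background rate lacking mevalonate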
# PGE2 EP2 inh: inhibitors of human EP2 prostaglandin E2 receptor; P43116; C6 glioma cells expressing human EP2, cAMP TR-FRET; cells stimulated with saturating PGE2; inhibition, % at 25 µM; hit rate 0.52% among 260,000; AID 1422;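 active means percent inhibition above 40 after rounding to a whole number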;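 further: rat C6 glioma host cells with rolipram phosphodiesterase inhibitor present; the protocol text gives 20 µM as final concentration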
# TbHK1 inh: blocks Trypanosoma brucei hexokinase 1 activity; recombinant TbHK1, G6PDH-coupled NADH A340; inhibition, % at 10 µM; hit rate 0.11% among 220,000; AID 1430;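 active means inhibition of 50% or more in the single-dose primary screen; inactive means inhibition below 50%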
# bCat nuc transl: modulators of beta-catenin nuclear translocation; HeLa beta-catenin nuclear translocation, immunofluorescence imaging; nuclear translocation activity, % at 5 µM; hit rate 0.3% among 190,000;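 active means nuclear translocation activity above 50% at 5 µM, with a well cell count of 50 or more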;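 further: per-cell ratio of nuclear to cytoplasmic median beta-catenin stain intensity; plate controls were DMSO negative control for no effect and GSK-3 inhibitor IX positive control for full effect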
#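 Test system: human HeLa cells, native beta-catenin. Compound dosing: 5 µM primary single dose, 0.1% DMSO, 0.02–20 µM confirmation series. Incubation: compound exposure 24 h at 37°C. Detection: beta-catenin immunostaining with DAPI counterstain, 20x imaging, 6 fields/well. Read-out basis: Nuclear/cytoplasmic beta-catenin signal ratio, % activation.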
# Numbers without * were called inactive; . = no result given. Sampled rows, rich in hits. Any-hit rate of the full collection: about 2.4%.
SMILES,MT stabilizer,EP2 mod,HMGR II inh,PGE2 EP2 inh,TbHK1 inh,bCat nuc transl
N#Cc1c(N2CCOCC2)nc(-c2ccco2)c2c1CCCC2,4,58,1,9,10,3
CN1CCN(c2ccc([N+](=O)[O-])cc2C(=O)N2CCCCC2)CC1,4,9,-1,11,-15,-4
COC(=O)c1ccc(C(=O)N2CCn3c(nnc3C3CC3)C2)cc1,.,5,.,.,.,.
CCOC(=O)/C=C/C(=O)Nc1cccc([N+](=O)[O-])c1,2,-1,1,131*,-3,0
Cc1nn(C(C)C)c(C)c1CN1C[C@@H]2CCCN2C[C@@H]1Cc1ccccc1,.,-45,.,3,.,.
CCCc1ccc(Oc2c(-c3ccc(O)c(C)c3O)n[nH]c2C)cc1,4,-44,3,28,0,-6
COc1ccc(NCc2cccs2)cc1,.,-36,.,8,.,.
COc1ccc(OC)c(NC(=O)C2=C(C)NC(=O)NC2c2cc(OC)c(OC)c(OC)c2)c1 (stereo not given),.,-19,.,7,.,.
COCCCN=C1NN=C(c2cc(C)n(Cc3ccccc3Cl)c2C)CS1,15*,-16,4,6,-9,76*
COc1ccccc1Nc1nc2cc(C)ccc2cc1C#N,2,4,-3,10,-9,0
CCC(CO)NCc1ccc(Br)cc1 (stereo not given),5,0,-6,10,1,0
CCSc1nc2ccccc2c(=O)n1C1CCOC(C)(C)C1 (stereo not given),4,61*,-5,8,-3,.
Cc1nn(C)cc1S(=O)(=O)N1CCC(C(N)=O)(N2CCCCC2)CC1,.,-13,.,0,.,.
CCOC(=O)c1ccc(NC(=O)c2c(O)c3cc(OC)c(OC)cc3[nH]c2=O)cc1,.,-7,.,13,.,.
Cc1cc(-c2cncnc2C2CCCN(C(=O)c3ccco3)C2)on1 (stereo not given),.,-23,.,.,.,.
Cc1cc(NC(=O)C2CCCN2C(=O)Nc2c(C)cccc2C)ccc1-n1cnnn1 (stereo not given),2,21,12*,3,6,-2
CCOC(=O)c1nnn(-c2nonc2N)c1-c1cccs1,4,12,2,9,0,-1
CCOC(=O)c1sc(C)c(C(=O)NC2CCCCC2)c1N,3,-8,-3,9,-13,118*
COc1ccccc1NC(=O)c1cnc(Nc2ccccc2OC)c2ccccc12,35*,17,-3,10,12,118*
COc1cc(NC(=O)c2cccnc2SC)cc(OC)c1OC,7,-16,13*,7,0,0
COc1ccc(NC(=S)N(CCN2CCOCC2)Cc2ccccc2F)cc1,2,-1,12*,1,4,-1
CCOc1ccc(/C=C2\C(=O)c3ccccc3OC2c2ccccc2)cc1 (stereo not given),36*,26,-2,4,-13,.
Cc1c(Cc2ccccc2)sc(/N=C/c2c(O)ccc3ccccc23)c1C(N)=O,3,3,2,4,13,0
CCCC(=O)Nc1cccc(NC(=O)c2ccc([N+](=O)[O-])o2)c1,.,-100,.,42*,.,.
CCn1c(N2CCC(C(=O)Nc3nnc(C(C)C)s3)CC2)nc2ccccc21,.,3,.,.,.,.
SMILES,MT stabilizer,EP2 mod,HMGR II inh,PGE2 EP2 inh,TbHK1 inh,bCat nuc transl
CS(=O)(=O)c1sc2nc(-c3cccs3)cc(-c3ccccc3)c2c1N,7,26,2,49*,-20,11
NC(=O)C1Cc2ccccc2CN1S(=O)(=O)c1cccs1 (stereo not given),2,2,9.7*,6,-2,-6
N#Cc1c(NC(=O)/C=C/c2ccco2)sc2c1CCCC2,5,1,0,10,-15,106*
Cc1cccc(N2CCN(C(=O)c3ccncc3)CC2C)c1 (stereo not given),13,-12,1,2,3,0
Cc1ccccc1-c1noc(C23CC4CC(CC(C4)C2)C3)n1,3,22,-6,3,3,.
CC(C)(C)C1CCC2(CC1)CCN(CCCN1CCOCC1)CC2,.,7,.,44*,.,.
CCCOc1ccc(C(=O)Nc2nnn(CCC)n2)cc1,.,34,.,9,.,.
O=C(Nc1ccccc1N1CCCC1)c1ccc(Br)o1,1,16,-3,2,-2,1
CCC(C)(C)NC(=O)CSc1nc2ccccc2n1CC(=O)NC(C)C,.,-29,.,11,.,.
CC(C)(C)OC(=O)[C@H]([C@@H]1N[C@@H](C(=O)O)C(C)(C)S1)N1C(=O)c2ccccc2C1=O,.,16,.,42*,.,.
COc1cccc(Cn2c(-c3nonc3N)nc3ccccc32)c1,50*,64*,-1,3,0,.
COc1ccc(/C=C2\CCC/C(=C\C=N\N(C)C)C2=O)cc1,20*,6,1,4,-13,-2
Cc1c(C(=O)N/N=C/c2ccc(Cl)cc2)[nH]c2ccc(Cl)cc12,6,-47,0,19,-22,119*
O=C1/C(=C/c2cccnc2)CCC/C1=C\c1cccnc1,29*,-52,-2,15,-31,-2
COc1ccc(CCNS(=O)(=O)c2ccc(N3CCCC3=O)cc2)cc1,3,9,0,9,-4,.
Cc1ccc2[nH]c(=O)c(CN(C3CCCC3)C(c3nnnn3C3CCCCC3)C(C)C)cc2c1 (stereo not given),.,7,.,9,.,.
CC(C)N1CC=C2C(C1)C(c1ccccc1Cl)C(C#N)=C(N)C2(C#N)C#N (stereo not given),.,-28,.,9,.,.
COc1ccc(/C=N\NC(=O)c2c(C)nc3ccc(Br)cn23)cc1,20*,14,-5,6,-11,53*
Cn1c(N2CCCC(C(=O)NCc3cccc(F)c3)C2)nc2ccccc21 (stereo not given),.,-69,.,3,.,.
CCOc1ccc2[nH]c(=O)c(CN(Cc3cccs3)C(CC)c3nnnn3C3CCCC3)cc2c1 (stereo not given),.,62*,.,6,.,.
Cc1ccccc1NCC(=O)N/N=C/C(Br)=C/c1ccccc1,26*,-28,-7,18,-14,4
CC1=Nc2cc(C(=O)NCc3ccco3)ccc2Sc2ccc(C)cc21,4,-3,-2,8,21,73*
COc1ccc(CCNC2=CC(=O)N(c3ccc(F)cc3)C2=O)cc1,4,1,14*,9,-4,0
Cc1ccccc1CN1CCSc2sccc2C1=O,3,62*,5,1,1,-3
O=C1c2ccccc2-c2cc([N+](=O)[O-])c([N+](=O)[O-])cc21,.,-35,.,64*,.,.
COc1cc2nc(N(C)CCCNC(=O)C3CCCO3)nc(N)c2cc1OC (stereo not given),.,-10,-1,15,.,1
COc1cc(NC(=S)NC(=O)c2ccccc2C)ccc1NC(=O)c1cccs1,2,5,-2,11,5,-2
CCn1c(N2CCC(C(=O)NCc3ccccn3)CC2)nc2ccccc21,.,-40,.,12,.,.
Cn1c(N2CCCC(C(=O)NCC3CC3)C2)nc2ccccc21 (stereo not given),.,-1,.,.,.,.

# Compound activity: PubChem, several laboratories
